Activity calls are given as the source filed them. The calls are words filed in the database; no cut-off is given here.
Legend:
CHO [1] = test: (§1) Displacement of [3H]-CCR2-RA-(R) from human CCR2 C75S mutant expressed in CHO cell membranes assessed as radio ligand binding recovery at 10 times IC50 incubated for 2 hrs followed by extensive washing and centrifugation cycles before addition of [3H]-CCR2-RA-[R] for 2 hrs by scintillation counting method; settings: Cell membrane
[2] = target: T1, C-C chemokine receptor type 2 (Homo sapiens, UniProt P41597); test: (§2) Displacement of [3H]-CCR2-RA-(R) from human CCR2b expressed in human U2OS cell membranes assessed as radio ligand binding recovery at 10 times IC50 incubated for 2 hrs after pre-treatment with iodoacetamide for 30 mins and followed by extensive washing and centrifugation cycles before addition of [3H]-CCR2-RA-[R] for 2 hrs by scintillation counting method; settings: Cell membrane
Target sequence in this assay (P41597 whole entry, looked up): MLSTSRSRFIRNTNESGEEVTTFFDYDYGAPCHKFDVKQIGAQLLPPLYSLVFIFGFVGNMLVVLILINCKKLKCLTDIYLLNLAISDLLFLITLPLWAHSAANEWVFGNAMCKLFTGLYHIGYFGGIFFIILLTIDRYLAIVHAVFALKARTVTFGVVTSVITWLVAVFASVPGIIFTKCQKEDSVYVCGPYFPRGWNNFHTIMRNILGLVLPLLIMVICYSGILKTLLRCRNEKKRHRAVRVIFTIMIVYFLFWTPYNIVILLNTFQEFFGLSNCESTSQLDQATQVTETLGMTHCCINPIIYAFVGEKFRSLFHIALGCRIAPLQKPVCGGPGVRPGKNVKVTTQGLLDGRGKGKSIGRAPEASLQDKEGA

[3] = Stability in pH 7.4 Tris-HCl containing 5 mM MgCl2 and 0.1% CHAPS assessed as intact compound level measured at room temperature; assay type: physicochemical; settings: buffer, pH 7.4, 5000 µM
[4] = Displacement of [3H]-CCR2-RA-[R] from human CCR2 C232S mutant expressed in CHO cell membranes incubated for 2 hrs by scintillation counting method; design: species or system Cell membrane
[5] = GSH reactivity at 1 mM in presence of 80 uM reduced glutathione measured at 37 degC for over 4 hrs; assay type: physicochemical; settings: 1000 µM
[6] = target: T1, C-C chemokine receptor type 2; test: Displacement of [3H]-CCR2-RA from human CCR2b expressed in human U2OS cell membranes incubated for 2 hrs by scintillation counting method; settings: for Activity: Cell membrane, filed as antagonist
In short: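 U2OS-CCR2 membranes (5–30 μg protein) in 50 mM Tris-HCl pH 7.4, 5 mM MgCl2, 0.1% CHAPS. Coincubation 2 h at 25 °C with competitor 0.01 nM–10 μM and ~6 nM [3H]-CCR2-RA. Nonspecific binding with 10 μM JNJ-27141491. GF/B filtration, scintillation counting, IC50 by sigmoidal fit, Ki by Cheng–Prusoff.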

[7] = target: T1, C-C chemokine receptor type 2; test: Displacement of [3H]-CCR2-RA-(R) from human CCR2b expressed in human U2OS cell membranes pre-incubated for 4 hrs before radio ligand addition and measured after 20 mins by scintillation counting method; design: species or system Cell membrane
Target sequence in this assay (P41597 whole entry): as the sequence (P41597 whole entry, looked up) above

CHO [8] = test: as §1, with “[…]” for “C75S”; settings: Cell membrane
CHO [9] = test: as §1, with “C70S” for “C75S”; settings: Cell membrane
CHO [10] = test: as §1, with “C232S” for “C75S”; settings: Cell membrane
[11] = target: T1, C-C chemokine receptor type 2; test: Antagonist activity at human CCR2 expressed in human U2OS cell membranes as inhibition of [35S]GTPgammaS binding pre-incubated for 30 mins before CCL2 stimulation and followed by further incubation for 90 mins by scintillation counting method; assay type: functional; settings: for inhibition: Cell membrane, filed as antagonist
In short: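 Preincubation 30 min at 25 °C with increasing ligand plus EC80 CCL2 (20 nM). [35S]GTPγS 0.3 nM added for 90 min at 25 °C, then filtration and scintillation counting. Basal without ligand/chemokine; pIC50 by sigmoidal fit.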

[12] = target: T1, C-C chemokine receptor type 2; test: as §2, with “N-ethylmaleimide” for “iodoacetamide”; settings: Cell membrane
Target sequence in this assay (P41597 whole entry, looked up): as above

[13] = Displacement of [3H]-CCR2-RA-[R] from human CCR2 C75S mutant expressed in CHO cell membranes incubated for 2 hrs by scintillation counting method; design: species or system Cell membrane
[14] = target: T1, C-C chemokine receptor type 2; test: Antagonist activity at human CCR2 expressed in human U2OS cell membranes as [35S]GTPgammaS binding level at 250 nM pre-incubated for 30 mins before CCL2 stimulation and followed by further incubation for 90 mins by scintillation counting method relative to control; assay type: functional; design: scale not given: the % may be the effect or the level left; settings: Cell membrane, filed as antagonist
In short: (§3)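 U2OS-CCR2 membranes (40 μg) preincubated with or without single compound concentration (600 or 250 nM) in 50 mM Tris-HCl pH 7.4/5 mM MgCl2, then four centrifugation/wash cycles (unwashed: final spin only). Resuspended in buffer with NaCl, EDTA, BSA, saponin 0.5 mg/mL, GDP 10 μM and 20 nM CCL2. 30 min at 25 °C, then [35S]GTPγS 0.3 nM 90 min, filtration; expressed relative to CCL2 alone.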
Target sequence in this assay (P41597 whole entry, looked up): as above

[15] = target: T1, C-C chemokine receptor type 2; test: Antagonist activity at human CCR2 expressed in human U2OS cell membranes as [35S]GTPgammaS binding level at 250 nM pre-incubated for 30 mins followed by drug wash out before CCL2 stimulation and followed by further incubation for 90 mins by scintillation counting method relative to control; assay type: functional; design: scale not given: the % may be the effect or the level left; settings: Cell membrane, filed as antagonist; in short: as §3
Target sequence in this assay (P41597 whole entry, looked up): as above

[16] = target: T1, C-C chemokine receptor type 2; test: as §1, with “from wild type” for “from”, “CCR2” for “CCR2 C75S mutant”; settings: Cell membrane, filed as antagonist
Target sequence in this assay (P41597 whole entry, looked up): as above

[17] = target: T2, C-C chemokine receptor type 1 (Homo sapiens, UniProt P32246); test: Antagonist activity at human CCR1 expressed in human U2OS cell membranes as inhibition of [35S]GTPgammaS binding pre-incubated for 30 mins before CCL3 stimulation and followed by further incubation for 90 mins by scintillation counting method; assay type: functional, Cell membrane
T2 sequence (P32246 whole entry): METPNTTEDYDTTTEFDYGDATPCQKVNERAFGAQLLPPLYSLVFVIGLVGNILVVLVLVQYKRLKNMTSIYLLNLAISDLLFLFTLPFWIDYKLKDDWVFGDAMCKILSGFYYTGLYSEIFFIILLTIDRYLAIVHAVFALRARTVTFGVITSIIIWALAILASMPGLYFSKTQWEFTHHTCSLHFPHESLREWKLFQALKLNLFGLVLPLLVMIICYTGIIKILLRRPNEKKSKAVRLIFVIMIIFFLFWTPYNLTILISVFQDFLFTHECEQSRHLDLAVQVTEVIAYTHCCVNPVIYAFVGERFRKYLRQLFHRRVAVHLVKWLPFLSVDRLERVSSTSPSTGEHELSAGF

[18] = target: T1, C-C chemokine receptor type 2; test: as §2, with “hrs” for “hrs after pre-treatment with iodoacetamide for 30 mins and”; settings: Cell membrane, filed as antagonist
Target sequence in this assay (P41597 whole entry, looked up): as the sequence (P41597 whole entry, looked up) above

[19] = target: T1, C-C chemokine receptor type 2; test: Displacement of [3H]-CCR2-RA-[R] from wild type human CCR2 expressed in CHO cell membranes incubated for 2 hrs by scintillation counting method; design: species or system Cell membrane
Target sequence in this assay (P41597 whole entry): as the sequence (P41597 whole entry, looked up) above

[20] = target: T1, C-C chemokine receptor type 2; test: Antagonist activity at human CCR2 expressed in HEK293 cells assessed as inhibition of beta-arrestin recruitment pre-incubated for 20 mins before CCL2 stimulation and followed by further incubation for 90 mins by NanoBiT CCR2 assay based
Target sequence in this assay (P41597 whole entry): as the sequence (P41597 whole entry, looked up) above

[21] = Displacement of [3H]-CCR2-RA-[R] from human CCR2 C70S/C75S/C232S mutant expressed in CHO cell membranes incubated for 2 hrs by scintillation counting method; design: species or system Cell membrane
[22] = target: T1, C-C chemokine receptor type 2; test: Displacement of [3H]-CCR2-RA-(R) from human CCR2b expressed in human U2OS cell membranes pre-incubated for 0 hrs before radio ligand addition and measured after 20 mins by scintillation counting method; design: species or system Cell membrane
Target sequence in this assay (P41597 whole entry): as the sequence (P41597 whole entry, looked up) above

[23] = target: T1, C-C chemokine receptor type 2; test: Antagonist activity at human CCR2 expressed in HEK293 cells assessed as inhibition of beta-arrestin recruitment pre-incubated for 20 mins followed by drug wash out before CCL2 stimulation and followed by further incubation for 90 mins by NanoBiT CCR2 assay based
Target sequence in this assay (P41597 whole entry): as the sequence (P41597 whole entry, looked up) above

[24] = Displacement of [3H]-CCR2-RA-[R] from human CCR2 C70S mutant expressed in CHO cell membranes incubated for 2 hrs by scintillation counting method; design: species or system Cell membrane
[25] = target: T1, C-C chemokine receptor type 2; test: Ratio of IC50 for antagonist activity at human CCR2 expressed in HEK293 cells assessed as inhibition of beta-arrestin recruitment pre-incubated for 20 mins followed by drug wash out before CCL2 stimulation and followed by further incubation for 90 mins by NanoBiT CCR2 assay to IC50 for antagonist activity at human CCR2 expressed in HEK293 cells assessed as inhibition of beta-arrestin recruitment pre-incubated for 20 mins before CCL2 stimulation and followed by further incubation for 90 mins by NanoBiT CCR2 assay

Q: With `O=C(O)c1ccc(Oc2ccc(Cl)cc2NS(=O)(=O)c2ccc(Cl)c(Cl)c2)cc1` as the compound, how does the Activity (CHO [1]) read?
A: 100%

Q: What about the Activity [2] of the same compound?
A: 104%

Q: And the Stabilty [3]?
A: > 6 h

Q: And the pIC50 [4]?
A: 7.9

Q: What about the Stabilty [5] of the same compound?
A: Unstable

Q: And the Activity [6]?
A: Dose-dependent effect

Q: And the Ki ([7]; read-out: pKi (converted))?
A: 6.31 nM

Q: And the Activity (CHO [8])?
A: inactive

Q: What about the Activity (CHO [9]) of the same compound?
A: 100%

Q: What about the Activity (CHO [10]) of the same compound?
A: 100%

Q: And the inhibition [11]?
A: Dose-dependent effect

Q: And the Activity [12]?
A: inactive

Q: For `O=C(NCCN=C=S)c1ccc(Oc2ccc(Cl)cc2NS(=O)(=O)c2ccc(Cl)c(C(F)(F)F)c2)cc1`, which Activity [6] is on record?
A: Dose-dependent effect

Q: What about the Ki ([6]; read-out: Ki) of the same compound?
A: 31 nM

Q: With `C=CC(=O)NCCNC(=O)c1ccc(Oc2ccc(Cl)cc2NS(=O)(=O)c2ccc(Cl)c(C(F)(F)F)c2)cc1` as the compound, how does the Activity [6] read?
A: Dose-dependent effect

Q: And the Ki ([6]; read-out: Ki)?
A: 22 nM

Q: Which IC50 [13] does the source give for `N#CSCCNC(=O)c1ccc(Oc2ccc(Cl)cc2NS(=O)(=O)c2ccc(Cl)c(C(F)(F)F)c2)cc1` here?
A: 5 nM

Q: What about the pIC50 [13] of the same compound?
A: 8.4

Q: What about the Activity [14] of the same compound?
A: -5%

Q: What about the Activity (CHO [1]; filed as antagonist) of the same compound?
A: 30%

Q: And the Activity [2]?
A: 93%

Q: What about the Stabilty [3] of the same compound?
A: > 6 h

Q: And the Activity [15]?
A: -24%

Q: And the IC50 [4]?
A: 1 nM

Q: What about the pIC50 [4] of the same compound?
A: 8.8

Q: And the Stabilty [5]?
A: Stable

Q: And the Activity [16]?
A: 9%

Q: And the Activity [6]?
A: Dose-dependent effect

Q: What about the Ki ([6]; read-out: Ki) of the same compound?
A: 4 nM

Q: What about the IC50 [17] of the same compound?
A: 5010 nM

Q: And the Activity [18]?
A: 27%

Q: What about the IC50 ([19]; read-out: IC50) of the same compound?
A: 2 nM

Q: And the IC50 ([19]; read-out: pIC50 (converted))?
A: 1.58 nM

Q: And the Ki ([7]; read-out: Ki)?
A: 0.7 nM

Q: What about the IC50 [20] of the same compound?
A: 4 nM

Q: And the IC50 [21]?
A: 16 nM

Q: What about the pIC50 [21] of the same compound?
A: 7.8

Q: And the Ki ([22]; read-out: Ki)?
A: 2.4 nM

Q: What about the Ki ([22]; read-out: pKi (converted)) of the same compound?
A: 2 nM

Q: And the Activity (CHO [8])?
A: inactive

Q: What about the IC50 [23] of the same compound?
A: 10 nM

Q: And the Activity (CHO [9]; filed as antagonist)?
A: Active

Q: What about the Activity (CHO [10]; filed as antagonist) of the same compound?
A: Active

Q: And the pIC50 [24]?
A: 8.4

Q: And the Ratio IC50 [25]?
A: 2.5

Q: What about the IC50 [11] of the same compound?
A: 33 nM

Q: And the inhibition [11]?
A: Dose-dependent effect

Q: And the Activity [12]?
A: inactive

Q: With `O=C(NCCNC(=O)c1ccc(S(=O)(=O)F)cc1)c1ccc(Oc2ccc(Cl)cc2NS(=O)(=O)c2ccc(Cl)c(C(F)(F)F)c2)cc1` as the compound, how does the Activity [6] read?
A: Dose-dependent effect

Q: What about the Ki ([6]; read-out: Ki) of the same compound?
A: 89 nM

Q: And the Ki ([6]; read-out: pKi (converted))?
A: 63.1 nM

Reference: ChEMBL document CHEMBL4732216, “Design and Characterization of an Intracellular Covalent Ligand for CC Chemokine Receptor 2” (J Med Chem, 2021)
